Test results reported in ChEMBL document CHEMBL1129639, “Synthesis and cardiotonic activity of novel pyrimidine derivatives: crystallographic and quantum chemical studies” (J Med Chem, 1996).

Key:
[1] = species: Cavia porcellus; test: Effect on the frequency rate of spontaneously beating atria from Reserpine-treated guinea pigs as percentage variation from the control at concentration of 10E-4 M; assay type: functional
Outline: (§1)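 Atria from reserpine-treated guinea pigs (reserpine 2 mg/kg ip, 48 and 24 h before death; only tyramine-unresponsive preparations used). Bath solution at 29 °C, gassed 95% O2/5% CO2, pH 7.5, resting tension […]. After 90 min equilibration, compound added cumulatively, 5 min per concentration. Isometric developed-tension amplitude or beating rate given as % variation from untreated control. Mean ± SEM, 6-10 assays.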

[2] = species: Cavia porcellus; test: Effect on the frequency rate of spontaneously beating atria from Reserpine-treated guinea pigs as percentage variation from the control at concentration of 10E-6 M; assay type: functional; outline: as §1
[3] = species: Cavia porcellus; test: Effect on the contractile force of spontaneously beating atria from Reserpine-treated guinea pigs as percentage variation from the control at concentration of 3 x 10E-6 M; assay type: functional; outline: as §1
[4] = species: Cavia porcellus; test: Effect on the contractile force of spontaneously beating atria from Reserpine-treated guinea pigs as percentage variation from the control at concentration of 10E-5 M; assay type: functional; outline: as §1
[5] = species: Cavia porcellus; test: Effect on the contractile force of spontaneously beating atria from Reserpine-treated guinea pigs as percentage variation from the control at concentration of 3 x 10E-5 M; assay type: functional; outline: as §1
[6] = species: Cavia porcellus; test: (§2) Compound was evaluated for its effect on the frequency rate of spontaneously beating atria from Reserpine-treated guinea pigs as percentage variation from the control at concentration of 3 x 10E-5 M; assay type: functional, guinea pig; outline: as §1
[7] = species: Cavia porcellus; test: Effect on the contractile force of spontaneously beating atria from Reserpine treated guinea pigs as percentage variation from the control at concentration of 10E-4 M; assay type: functional; outline: as §1
[8] = species: Cavia porcellus; test: Effect on the contractile force of spontaneously beating atria from Reserpine-treated guinea pigs as percentage variation from the control at concentration of 10E-6 M; assay type: functional; outline: as §1
[9] = species: Cavia porcellus; test: Compound was evaluated for its effect on the frequency rate of spontaneously beating atria from Reserpine-treated guinea pigs as percentage variation from the control at concentration of 3 x 10E-6 M; assay type: functional; outline: as §1
[10] = species: Cavia porcellus; test: Effect on the frequency rate of spontaneously beating atria from Reserpine-treated guinea pigs as percentage variation from the control at concentration of 10E-5 M; assay type: functional; outline: as §1
[11] = species: Cavia porcellus; test: Compound was evaluated for its effect on the frequency rate of spontaneously beating atria from Reserpine-treated guinea pigs as percentage variation from the control at concentration of 3 x 10E-4 M; assay type: functional; outline: as §1
[12] = species: Cavia porcellus; test: Effect on the contractile force of spontaneously beating atria from Reserpine-treated guinea pigs as percentage variation from the control at concentration of 3 x 10E-4 M; assay type: functional; outline: as §1
[13] = species: Cavia porcellus; test: Effect on the frequency rate of spontaneously beating atria from Reserpine-treated guinea pigs as percentage variation from the control at concentration of 10E-3 M; assay type: functional; outline: as §1
[14] = species: Cavia porcellus; test: Effect on the contractile force of spontaneously beating atria from Reserpine-treated guinea pigs as percentage variation from the control at concentration of 10E-3 M; assay type: functional; outline: as §1
[15] = species: Cavia porcellus; test: Compound was evaluated for its effect on the frequency rate of spontaneously beating atria from Reserpine-treated guinea pigs as percentage variation from the control at different concentration of 10E-5 M; assay type: functional; outline: as §1
[16] = species: Cavia porcellus; test: Compound was evaluated for its effect on the frequency rate of spontaneously beating atria from Reserpine-treated guinea pigs as percentage variation from the control at different concentration of 3 x10E-6 M; assay type: functional; outline: as §1
[17] = species: Cavia porcellus; test: Compound was evaluated for its effect on the frequency rate of spontaneously beating atria from Reserpine-treated guinea pigs as percentage variation from the control at different concentration of 10E-4 M; assay type: functional; outline: as §1
[18] = species: Cavia porcellus; test: Compound was evaluated for its effect on the frequency rate of spontaneously beating atria from Reserpine-treated guinea pigs as percentage variation from the control at different concentration of 3 x 10E-5 M; assay type: functional; outline: as §1
[19] = species: Cavia porcellus; test: Compound was evaluated for its effect on the frequency rate of spontaneously beating atria from Reserpine-treated guinea pigs as percentage variation from the control at different concentration of 10E-3 M; assay type: functional; outline: as §1
[20] = species: Cavia porcellus; test: Compound was evaluated for its effect on the frequency rate of spontaneously beating atria from Reserpine-treated guinea pigs as percentage variation from the control at different concentration of 10E-6 M; assay type: functional; outline: as §1
[21] = species: Cavia porcellus; test: Compound was evaluated for its effect on the frequency rate of spontaneously beating atria from Reserpine-treated guinea pigs as percentage variation from the control at different concentration of 3 x 10E-4 M; assay type: functional; outline: as §1
[22] = species: Cavia porcellus; test: as §2; assay type: functional; outline: as §1
[23] = species: Cavia porcellus; test: Compound was evaluated for its effect on the contractile force of spontaneously beating atria from Reserpine-treated guinea pigs as percentage variation from the control at concentration 10E-3 M; assay type: functional; outline: as §1
[24] = species: Cavia porcellus; test: Compound was evaluated for its effect on the frequency rate of spontaneously beating atria from Reserpine-treated guinea pigs as percentage variation from the control at concentration of 10e-6 M; assay type: functional; outline: as §1

| Structure (SMILES) | Variation [1] [%] | Variation [3] [%] | Variation [4] [%] | Variation [5] [%] | Variation [7] [%] | Variation [8] [%] | Variation [9] [%] | Variation [10] [%] | Variation [11] [%] | Variation [12] [%] | Variation [13] [%] | Variation [14] [%] | further results |
| --- | --- | --- | --- | --- | --- | --- | --- | --- | --- | --- | --- | --- | --- |
| CCOC(=O)c1cnc(N(C)C)nc1 | 11.11 | 4.76 | 5.55 | 11.04 | 9.03 | 1.19 | 0 | 3.71 | 14.81 | 11.71 | 18.51 | -59.61 | Variation [2]: 0%; Variation [6]: 7.43% |
| CN(C)c1ncccn1 | – | 4.92 | 9.17 | 11.63 | 15.08 | 0 | – | – | – | 37.73 | – | 41.66 | Variation [15]: 1.33%; Variation [16]: 0%; Variation [17]: 9.72%; Variation [18]: 3.72%; Variation [19]: 25.17%; Variation [20]: 0%; Variation [21]: 17.44% |
| CCOC(=O)c1cnc(N(C)C)nc1C | 7.14 | 7.12 | 9.91 | 15.88 | -21.41 | 2.79 | 0 | 0 | 10.71 | -25.87 | -17.85 | – | Variation [22]: 3.57%; Variation [23]: -49.52%; Variation [24]: -3.57% |
